One block for each compound: values may come before it. Calls of active or inactive are those of the source. No cut-off for these calls is given here.
How the values were obtained:
[1] = tested on: MIA PaCa-2; test: Cytotoxicity against human MIAPaCa2 cells assessed as decrease in cell viability after 48 hrs by MTS assay; format: functional; conditions: for CC50: MIA PaCa-2, 48 h
How it was run: (§1)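 Cells were seeded at equal numbers and, after 24 h, exposed to compounds (0–30 µM) for 48 h. MTS reagent (20% v/v) was then added for 1–4 h, and OD490 was read. Cell-free medium wells served as blanks. Media were DMEM/F12 + 10% FBS for BT-474; DMEM + 10% FBS for DU-145 and MDA-MB-231; and DMEM + 10% FBS + 2.5% horse serum for MiaPaCa-2. Values are mean ± SD, n=6.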

[2] = tested on: DU-145; test: Cytotoxicity against human DU145 cells assessed as decrease in cell viability after 48 hrs by MTS assay; format: functional; conditions: for CC50: DU-145, 48 h; how it was run: as §1
[3] = tested on: BT-474; test: Cytotoxicity against human BT474 cells assessed as decrease in cell viability after 48 hrs by MTS assay; format: functional; conditions: for CC50: BT-474, 48 h; how it was run: as §1
[4] = tested on: MDA-MB-231; test: Cytotoxicity against human MDA-MB-231 cells assessed as decrease in cell viability after 48 hrs by MTS assay; format: functional; conditions: for CC50: MDA-MB-231, 48 h; how it was run: as §1
[5] = tested on: MIA PaCa-2; test: Cytotoxicity against human MIAPaCa2 cells assessed as cell death at 7.5 uM after 48 hrs by MTS assay; format: functional
How it was run: (§2)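 Equal numbers of cells were plated. After 24 h they were exposed to compounds (0–30 µM) for 48 h, then given MTS reagent (20% v/v) for 1–4 h. OD490 was read against cell-free blank wells; mean ± SD of 6 determinations. Media: BT-474 in DMEM/F12 + 10% FBS; DU-145, JIMT-1 and MDA-MB-231 in DMEM + 10% FBS; MiaPaCa-2 in DMEM + 10% FBS + 2.5% horse serum; PC-3 in F12K + 10% FBS; all with penicillin/streptomycin.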

[6] = tested on: DU-145; test: Cytotoxicity against human DU145 cells assessed as cell death at 7.5 uM after 48 hrs by MTS assay; format: functional; how it was run: as §2
[7] = tested on: BT-474; test: Cytotoxicity against human BT474 cells assessed as cell death at 7.5 uM after 48 hrs by MTS assay; format: functional; how it was run: as §2
[8] = tested on: MDA-MB-231; test: Cytotoxicity against human MDA-MB-231 cells assessed as cell death at 7.5 uM after 48 hrs by MTS assay; format: functional; how it was run: as §2
[9] = tested on: PC-3; test: Cytotoxicity against human PC3 cells assessed as cell death at 7.5 uM after 48 hrs by MTS assay; format: functional; how it was run: as §2
[10] = tested on: JIMT-1; test: Cytotoxicity against human JIMT1 cells assessed as cell death at 7.5 uM after 48 hrs by MTS assay; format: functional; how it was run: as §2
[11] = tested on: BT-474; test: Disruption of cancer stem cells spheroids derived from human BT474 cells at >=5 uM after 3 days by microscopic analysis; format: functional, cell-based
How it was run: (§3)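 Cancer stem cells were isolated from BT-474 by ALDH1 activity. Equal numbers were seeded in ultra-low-adhesion wells and grown to spheroids. Spheroids were then incubated with or without compounds for 3 days. Spheroid integrity was assessed by light microscopy (×10). Viability was measured in parallel by MTS.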

[12] = tested on: BT-474; test: Cytotoxicity against cancer stem cells derived from human BT474 cells assessed as cancer stem cell death at 7.5 uM after 3 days by MTS assay; format: functional
How it was run: (§4)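 CSCs were isolated from BT-474 using ALDH1 activity as the stemness marker. They were grown in ultra-low adhesion wells for 4 days to form spheroids. Spheroids were then exposed to compounds (0–20 µM) for 3 days. Viability was read by MTS assay and expressed as % of untreated control.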

[13] = tested on: Erythrocyte; test: Induction of hemolysis in sheep erythrocytes at 30 uM after 30 mins by spectrophotometric analysis; format: functional, Ovis aries
[14] = tested on: DU-145; test: Induction of cell death in human DU145 cells assessed as rounding up of cells at 6 uM after 6 hrs fluorescence microscopic analysis; format: functional, cell-based
How it was run: (§5)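 DU-145 cells were incubated with compounds at 6 µM for 6 h. They were then stained with cell-impermeant ethidium homodimer-1 and examined by fluorescence microscopy for cell rounding and red DNA staining. Cells given 0.01% Triton X-100 for 10 min served as the lysis control.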

[15] = tested on: JIMT-1; test: Induction of cell death in human JIMT1 cells assessed as rounding up of cells at 4 uM after 6 hrs by fluorescence microscopic analysis; format: functional, cell-based
[16] = tested on: DU-145; test: Induction of membrane lysis in human DU145 cells at 6 uM after 6 hrs by EthD-1 staining based fluorescence microscopic analysis; format: functional, cell-based; how it was run: as §5
[17] = tested on: JIMT-1; test: Induction of membrane lysis in human JIMT1 cells at 4 uM after 6 hrs by EthD-1 staining based fluorescence microscopic analysis; format: functional, cell-based
[18] = tested on: BT-474; test: Disruption of cancer stem cells spheroids derived from human BT474 cells at >=7.5 uM after 3 days by microscopic analysis; format: functional, cell-based; how it was run: as §3
[19] = Stability in bovine liver extracts assessed as bovine liver glycosidase mediated compound cleavage by TLC analysis; format: ADME, Bos taurus; conditions: cattle
How it was run: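 A bovine liver glycosidase fraction in 0.05 M sodium citrate pH 5.0 was combined with 0.2 M citrate pH 4.4 buffer, substrate (30 mM stock) and Triton X-100 (10% stock) for solubilization. Controls were no enzyme and a β-D-glucose-based GAEL. After 1 h, methanol was added, the mixture was centrifuged, and the supernatant was analysed by TLC. Run in quadruplicate.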

[20] = tested on: BT-474; test: Disruption of cancer stem cells spheroids derived from human BT474 cells at 7.5 uM after 3 days by microscopic analysis; format: functional, cell-based
How it was run: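 Equal numbers of ALDH1-selected BT-474 cancer stem cells were seeded in ultra-low adhesion wells and grown to form spheroids. Spheroids were incubated with or without compound for 3 days. Spheroid integrity was judged by microscopic imaging at ×10.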

[21] = tested on: BT-474; test: Cytotoxicity against cancer stem cells derived from human BT474 cells assessed as cancer stem cell death at 20 uM after 3 days by MTS assay; format: functional; how it was run: as §4
[22] = tested on: MIA PaCa-2; test: Cytotoxicity against human MIAPaCa2 cells assessed as cell death at 2 to 25 times CC50 after 48 hrs by MTS assay; format: functional; how it was run: as §2
[23] = tested on: DU-145; test: Cytotoxicity against human DU145 cells assessed as cell death at 2 to 25 times CC50 after 48 hrs by MTS assay; format: functional; how it was run: as §2
[24] = tested on: BT-474; test: Cytotoxicity against human BT474 cells assessed as cell death at 2 to 25 times CC50 after 48 hrs by MTS assay; format: functional; how it was run: as §2
[25] = tested on: MDA-MB-231; test: Cytotoxicity against human MDA-MB-231 cells assessed as cell death at 2 to 25 times CC50 after 48 hrs by MTS assay; format: functional; how it was run: as §2
[26] = tested on: PC-3; test: Cytotoxicity against human PC3 cells assessed as cell death at 2 to 25 times CC50 after 48 hrs by MTS assay; format: functional; how it was run: as §2
[27] = tested on: JIMT-1; test: Cytotoxicity against human JIMT1 cells assessed as cell death at 2 to 25 times CC50 after 48 hrs by MTS assay; format: functional; how it was run: as §2
[28] = tested on: BT-474; test: Disruption of cancer stem cells spheroids derived from human BT474 cells at 20 uM after 3 days by microscopic analysis; format: functional, cell-based; how it was run: as §3
[29] = tested on: DU-145; test: Cytotoxicity against human DU145 cells assessed as decrease in cell viability up to 8 uM after 48 hrs in absence of pan-caspase inhibitor QVD-OPh by MTS assay; format: functional, cell-based
How it was run: (§6)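 DU-145 and JIMT-1 cells (DMEM + 10% FBS) were treated with compounds with or without the pan-caspase inhibitor QVD-OPh (40 µM). Viability was read by MTS: cells were seeded, treated 24 h later for 48 h, given MTS (20% v/v) for 1–4 h, and read at OD490 against cell-free blanks.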

[30] = tested on: DU-145; test: Cytotoxicity against human DU145 cells assessed as decrease in cell viability up to 8 uM after 48 hrs in presence of pan-caspase inhibitor QVD-OPh by MTS assay; format: functional, cell-based; how it was run: as §6
[31] = tested on: JIMT-1; test: Cytotoxicity against human JIMT1 cells assessed as decrease in cell viability up to 8 uM after 48 hrs in presence of pan-caspase inhibitor QVD-OPh by MTS assay; format: functional, cell-based; how it was run: as §6
[32] = tested on: JIMT-1; test: Cytotoxicity against human JIMT1 cells assessed as decrease in cell viability up to 8 uM after 48 hrs in absence of pan-caspase inhibitor QVD-OPh by MTS assay; format: functional, cell-based; how it was run: as §6

SMILES: CCCCCCCCCCCCCCCCOC[C@H](CO[C@@H]1O[C@H](CN)[C@@H](OCc2ccccc2)[C@H](O)[C@H]1N)OC
- CC50 [1]: 2 to 6 µM
- CC50 [2]: 2 to 6 µM
- CC50 [3]: 2 to 6 µM
- CC50 [4]: 2 to 6 µM
- Activity [5]: >95%
- Activity [6]: >95%
- Activity [7]: >95%
- Activity [8]: >95%
- Activity [9]: >95%
- Activity [10]: >95%
- Activity [11]: Active
- Activity [12]: >95%
- Activity [13]: <5%
- Activity [14]: Active
- Activity [15]: Active
- Activity [16]: inactive
- Activity [17]: inactive

- Stability [19]: Stable
SMILES: CCCCCCCCCCCCCCCCOC[C@H](CO[C@@H]1O[C@H](CO)[C@@H](O)[C@H](O)[C@H]1N)OC
- CC50 [1]: 6.5 to 13 µM
- CC50 [2]: 6.5 to 13 µM
- CC50 [3]: 6.5 to 13 µM
- CC50 [4]: 6.5 to 13 µM
- Activity [18]: Active
- Activity [13]: <5%

SMILES: CC[C@@H](C(=O)[C@@H](C)[C@@H](O)[C@H](C)[C@@H]1O[C@@H]([C@@H](CC)C(=O)O)CC[C@@H]1C)[C@H]1O[C@]2(C=C[C@@H](O)[C@]3(CC[C@@](C)([C@H]4CC[C@](O)(CC)[C@H](C)O4)O3)O2)[C@H](C)C[C@@H]1C [SALINOMYCIN]
- Activity [1]: Active
- Activity [2]: Active
- Activity [3]: Active
- Activity [4]: Active
- Activity [20]: inactive
- Activity [12]: 60%
- Activity [21]: 87%

SMILES: COc1cccc2c1C(=O)c1c(O)c3c(c(O)c1C2=O)C[C@@](O)(C(=O)CO)C[C@@H]3O[C@H]1C[C@H](N)[C@H](O)[C@H](C)O1.Cl [DOXORUBICIN HYDROCHLORIDE]
- Activity [22]: <90%
- Activity [23]: <90%
- Activity [24]: <90%
- Activity [25]: <90%
- Activity [26]: <90%
- Activity [27]: <90%
- Activity [28]: inactive
- Activity [12]: 75%
- Activity [21]: 72%
- Activity [29]: Active
- Activity [30]: inactive
- Activity [31]: inactive
- Activity [32]: Active

Source: ChEMBL document CHEMBL4007413, “Replacing d-Glucosamine with Its l-Enantiomer in Glycosylated Antitumor Ether Lipids (GAELs) Retains Cytotoxic Effects against Epithelial Cancer Cells and Cancer Stem Cells” (J Med Chem, 2017)
